Test results from ChEMBL document CHEMBL4118262, “Synthesis and biological evaluation of novel N-substituted nipecotic acid derivatives with an alkyne spacer as GABA uptake inhibitors” (Bioorg Med Chem, 2018).

Experiments:
[1] = target: Sodium- and chloride-dependent GABA transporter 1 (Mus musculus) (UniProt P31648); assay: Inhibition of [2H10]NO 711 binding to mouse GAT1 expressed in HEK293 cell membranes assessed as remaining NO711 binding at 100 uM after 40 mins by LC-ESI-MS-MS analysis relative to control
[2] = target: T1, GABA transporter 4 (Mus musculus) (UniProt P31650); assay: Inhibition of mouse GAT4 expressed in HEK293 cells assessed as decrease in [3H]GABA uptake at 100 uM preincubated for 25 mins followed by [3H]GABA addition measured after 4 mins by liquid scintillation counting analysis relative to control; format: cell-based; set-up: scale not given: the % may be the effect or the level left
T1 sequence (whole entry): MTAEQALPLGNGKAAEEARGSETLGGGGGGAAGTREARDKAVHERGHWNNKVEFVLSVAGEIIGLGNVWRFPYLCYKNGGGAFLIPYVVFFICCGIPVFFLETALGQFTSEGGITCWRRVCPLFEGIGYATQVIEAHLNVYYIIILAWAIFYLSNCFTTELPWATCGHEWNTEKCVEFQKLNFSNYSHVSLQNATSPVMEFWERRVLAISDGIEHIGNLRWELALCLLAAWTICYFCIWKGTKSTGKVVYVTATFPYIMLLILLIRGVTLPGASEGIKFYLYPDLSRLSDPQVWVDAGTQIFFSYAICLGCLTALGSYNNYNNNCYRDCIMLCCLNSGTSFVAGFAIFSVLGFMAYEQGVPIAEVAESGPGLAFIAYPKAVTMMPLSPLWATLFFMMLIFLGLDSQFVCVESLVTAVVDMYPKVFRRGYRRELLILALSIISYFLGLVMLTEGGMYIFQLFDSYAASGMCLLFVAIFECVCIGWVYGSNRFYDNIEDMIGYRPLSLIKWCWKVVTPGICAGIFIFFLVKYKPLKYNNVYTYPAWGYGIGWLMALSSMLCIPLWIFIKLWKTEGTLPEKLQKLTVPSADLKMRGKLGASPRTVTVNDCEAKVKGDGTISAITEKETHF
Outline: (§1)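 [³H]GABA uptake assay in HEK cells expressing the mGAT subtype named in the line, run in triplicate. Potencies are given as pIC₅₀ ± SEM. No SEM is given where only one triplicate measurement was made. Where 100 µM test compound left uptake at or above 50% (pIC₅₀ ≤ 4.00), the percent remaining [³H]GABA uptake at 100 µM is reported instead.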

[3] = target: Sodium- and chloride-dependent GABA transporter 1 (Mus musculus) (UniProt P31648); assay: Inhibition of mouse GAT1 expressed in HEK293 cells assessed as decrease in [3H]GABA uptake at 100 uM preincubated for 25 mins followed by [3H]GABA addition measured after 4 mins by liquid scintillation counting analysis relative to control; format: cell-based; set-up: scale not given: the % may be the effect or the level left; outline: as §1
[4] = tested on: GABA transporter mGAT3 (Slc6a13) (Mus musculus); assay: Inhibition of mouse GAT3 expressed in HEK293 cells assessed as decrease in [3H]GABA uptake at 100 uM preincubated for 25 mins followed by [3H]GABA addition measured after 4 mins by liquid scintillation counting analysis relative to control; set-up: scale not given: the % may be the effect or the level left
[5] = tested on: betaine/GABA transporter BGT1 (mGAT2, Slc6a12) (Mus musculus); assay: Inhibition of mouse GAT2 expressed in HEK293 cells assessed as decrease in [3H]GABA uptake at 100 uM preincubated for 25 mins followed by [3H]GABA addition measured after 10 mins by liquid scintillation counting analysis relative to control; set-up: scale not given: the % may be the effect or the level left
[6] = target: T2, Sodium- and chloride-dependent GABA transporter 1 (Mus musculus, UniProt P31648); assay: Inhibition of [2H10]NO 711 binding to mouse GAT1 expressed in HEK293 cell membranes after 40 mins by LC-ESI-MS-MS analysis
Outline: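 MS Binding Assay on mGAT1 expressed in HEK cells, with NO711 as marker. Run in triplicate. Results are reported as pKi ± SEM. Where only one triplicate measurement was made, no SEM is given.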

[7] = target: T2, Sodium- and chloride-dependent GABA transporter 1; assay: Inhibition of mouse GAT1 expressed in HEK293 cells assessed as decrease in [3H]GABA uptake preincubated for 25 mins followed by [3H]GABA addition measured after 4 mins by liquid scintillation counting analysis; format: cell-based; outline: as §1
GABA transporter 4 = target: T3, GABA transporter 4 (Mus musculus, UniProt P31650); assay: Inhibition of mouse GAT4 expressed in HEK293 cells assessed as decrease in [3H]GABA uptake preincubated for 25 mins followed by [3H]GABA addition measured after 4 mins by liquid scintillation counting analysis; format: cell-based; outline: as §1
T3 sequence (P31650 whole entry): T1 sequence (whole entry)

SMILES	Activity [1] [%]	Activity [2] [%]	Activity [3] [%]	Activity [4] [%]	Activity [5] [%]	Ki [6] [µM]	IC50 [7] [µM]	IC50 (GABA transporter 4) [µM]
C=C=C(CN1CCCC(C(=O)O)C1)C(c1ccccc1)(c1ccccc1)c1ccccc1 (racemic)	70	54	62	80	87	–	–	–
O=C(O)C1CCCN(CC#CCC(c2ccccc2)(c2ccccc2)c2ccccc2)C1 (racemic)	–	–	–	50	66	14.5	35.5	70.8
COc1ccc(C(C#CCN2CCCC(C(=O)O)C2)(c2ccc(OC)cc2)c2ccc(OC)cc2)cc1 (racemic)	–	–	–	–	–	4.37	14.5	29.5
COc1ccc(C(C#CCN2CCCC(C(=O)O)C2)(c2ccc(OC)cc2)c2nccs2)cc1 (racemic)	–	79	68	82	84	77.6	–	–
COc1ccc(C(C#CCN2CCCC(C(=O)O)C2)(c2ccc(OC)cc2)c2nccn2C)cc1 (racemic)	83	91	80	103	106	–	–	–
COc1ccc(C(CC#CCN2CCCC(C(=O)O)C2)(c2ccc(OC)cc2)c2ccc(OC)cc2)cc1 (racemic)	–	–	–	–	–	37.2	52.5	17.4
O=C(O)C1CCCN(CCC#CC(c2ccccc2)(c2ccccc2)c2ccccc2)C1 (racemic)	–	64	–	61	66	0.0912	0.427	–
C=C=C(CN1CCCC(C(=O)O)C1)C(c1ccc(OC)cc1)(c1ccc(OC)cc1)c1ccc(OC)cc1 (racemic)	57	–	69	–	77	–	–	49
COc1ccc(C(/C=C/CN2CCCC(C(=O)O)C2)(c2ccc(OC)cc2)c2ccc(OC)cc2)cc1 (configuration not stated)	–	–	–	–	–	14.8	–	–
COc1ccc(C(O)(C#CCN2CCCC(C(=O)O)C2)c2ccc(OC)cc2)cc1 (racemic)	59	69	66	74	72	–	–	–
COc1ccc(CC(C#CCN2CCCC(C(=O)O)C2)(c2ccc(OC)cc2)c2ccc(OC)cc2)cc1 (racemic)	–	–	–	–	53	1.91	13.2	36.3
COc1ccc(C(C#CCN2CCCC(C(=O)O)C2)(c2ccc(OC)cc2)c2ccc3sccc3c2)cc1 (racemic)	–	–	–	–	–	1.91	11	12
COc1ccc(C(C#CCN2CCCC(C(=O)O)C2)(Cc2ccccc2)c2ccc(OC)cc2)cc1 (racemic)	–	–	–	–	67	2.14	8.32	41.7
COc1ccc(C(C#CCN2CCCC(C(=O)O)C2)(c2ccc(OC)cc2)c2ccc3c(c2)OCO3)cc1 (racemic)	–	–	–	–	–	4.9	22.9	51.3
COc1ccc(C(C#CCN2CCCC(C(=O)O)C2)(c2ccc(OC)cc2)c2ccsc2)cc1 (racemic)	–	–	–	–	70	5.25	25.1	34.7
COc1ccc(C(C#CCCN2CCCC(C(=O)O)C2)(c2ccc(OC)cc2)c2ccc(OC)cc2)cc1 (racemic)	–	–	–	–	–	2.75	15.8	25.7
COc1ccc(C(C#CCN2CCCC(C(=O)O)C2)c2ccc(OC)cc2)cc1 (racemic)	–	–	–	–	80	1.1	3.72	23.4
COc1ccc(C(OCCN2CCCC(C(=O)O)C2)(c2ccc(OC)cc2C)c2ccc(OC)cc2C)cc1 (configuration not stated)	–	–	–	–	–	38	67.6	8.51
COc1ccc(C(OCCN2CCC[C@H](C(=O)O)C2)(c2ccc(OC)cc2)c2ccc(OC)cc2C)cc1	59	–	–	–	–	–	64.6	1.66
